Results taken from ChEMBL document CHEMBL1150398, “Design and synthesis of 7-alkoxy-4-heteroarylamino-3-quinolinecarbonitriles as dual inhibitors of c-Src kinase and nitric oxide synthase” (Bioorg Med Chem, 2008).

Legend:
[1] = target: T1, Nitric oxide synthase, inducible (Mus musculus, UniProt P29477); assay: Inhibition of inducible nitric oxide synthetase in LPS-stimulated mouse ANA1 macrophages
T1 sequence (P29477 whole entry): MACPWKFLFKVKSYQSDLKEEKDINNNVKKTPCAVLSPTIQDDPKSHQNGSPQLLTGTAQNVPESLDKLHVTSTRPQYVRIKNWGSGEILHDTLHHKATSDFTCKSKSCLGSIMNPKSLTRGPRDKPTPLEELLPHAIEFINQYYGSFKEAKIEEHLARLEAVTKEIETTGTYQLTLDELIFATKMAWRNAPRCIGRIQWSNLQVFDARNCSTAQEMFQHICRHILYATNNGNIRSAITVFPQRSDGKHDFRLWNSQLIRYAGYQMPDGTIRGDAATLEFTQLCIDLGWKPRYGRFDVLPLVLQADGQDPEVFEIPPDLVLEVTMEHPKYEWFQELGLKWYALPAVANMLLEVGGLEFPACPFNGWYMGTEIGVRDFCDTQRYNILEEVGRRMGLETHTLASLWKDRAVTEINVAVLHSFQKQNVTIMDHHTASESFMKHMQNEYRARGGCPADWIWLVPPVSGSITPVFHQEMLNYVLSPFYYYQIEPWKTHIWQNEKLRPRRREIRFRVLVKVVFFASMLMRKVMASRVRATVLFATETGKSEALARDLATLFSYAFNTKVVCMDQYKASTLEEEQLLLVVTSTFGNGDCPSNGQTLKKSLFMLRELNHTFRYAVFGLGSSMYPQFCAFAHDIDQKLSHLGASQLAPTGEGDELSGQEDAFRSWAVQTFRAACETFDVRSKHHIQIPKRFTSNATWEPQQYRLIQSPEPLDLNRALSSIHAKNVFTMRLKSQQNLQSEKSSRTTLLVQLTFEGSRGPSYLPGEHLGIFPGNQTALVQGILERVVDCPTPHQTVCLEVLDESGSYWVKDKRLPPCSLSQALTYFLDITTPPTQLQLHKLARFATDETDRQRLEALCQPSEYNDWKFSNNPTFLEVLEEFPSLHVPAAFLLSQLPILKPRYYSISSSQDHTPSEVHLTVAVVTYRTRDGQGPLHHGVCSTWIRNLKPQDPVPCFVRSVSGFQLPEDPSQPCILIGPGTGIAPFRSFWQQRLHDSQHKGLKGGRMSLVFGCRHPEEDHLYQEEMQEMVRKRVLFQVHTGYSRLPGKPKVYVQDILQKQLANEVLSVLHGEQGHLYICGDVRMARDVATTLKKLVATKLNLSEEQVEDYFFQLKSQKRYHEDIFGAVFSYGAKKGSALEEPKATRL
Outline: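 ANA-1 macrophages grown in DMEM with 10% heat-inactivated FBS and 2 mM L-glutamine, 37 °C, 5% CO₂, 10⁵ cells/mL prepared the day before. Cells stimulated with LPS for 24 h, collected, then given assay buffer, L-arginine substrate and DAF-FM DA tracer. Reaction started with 0.1 mM NADPH, 37 °C 30 min, washed, fluorescence read. Triplicate, mean of three.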

[2] = target: T2, Proto-oncogene tyrosine-protein kinase Src (Homo sapiens, UniProt P12931); assay: Inhibition of human recombinant cSrc by ELISA
[3] = target: T2, Proto-oncogene tyrosine-protein kinase Src; assay: Inhibition of human recombinant cSrc by fluorescence polarization assay
[4] = test system: HepG2; assay: Antiproliferative activity against human HepG2 cells after 48 hrs by sulforhodamine B assay; assay type: functional, cell-based; conditions: HepG2, 48 h; for CC50: read-out: LC50 (the source's name)
Outline: (§1)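 SRB assay: cells plated in 96-well plates, mostly at 20,000 cells/well, pre-incubated 24 h without drug. Compounds added in 10-fold dilutions from highest soluble concentration, 48 h further incubation. Cells fixed in situ, washed, dried, SRB stained; proliferation inhibition from change in total optical density after 48 h treatment.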

[5] = test system: HT-29; assay: Antiproliferative activity against human HT29 cells after 48 hrs by sulforhodamine B assay; assay type: functional, cell-based; conditions: HT-29, 48 h; for CC50: read-out: LC50 (the source's name); outline: as §1

T2 sequence (P12931 2-536 limits assumed): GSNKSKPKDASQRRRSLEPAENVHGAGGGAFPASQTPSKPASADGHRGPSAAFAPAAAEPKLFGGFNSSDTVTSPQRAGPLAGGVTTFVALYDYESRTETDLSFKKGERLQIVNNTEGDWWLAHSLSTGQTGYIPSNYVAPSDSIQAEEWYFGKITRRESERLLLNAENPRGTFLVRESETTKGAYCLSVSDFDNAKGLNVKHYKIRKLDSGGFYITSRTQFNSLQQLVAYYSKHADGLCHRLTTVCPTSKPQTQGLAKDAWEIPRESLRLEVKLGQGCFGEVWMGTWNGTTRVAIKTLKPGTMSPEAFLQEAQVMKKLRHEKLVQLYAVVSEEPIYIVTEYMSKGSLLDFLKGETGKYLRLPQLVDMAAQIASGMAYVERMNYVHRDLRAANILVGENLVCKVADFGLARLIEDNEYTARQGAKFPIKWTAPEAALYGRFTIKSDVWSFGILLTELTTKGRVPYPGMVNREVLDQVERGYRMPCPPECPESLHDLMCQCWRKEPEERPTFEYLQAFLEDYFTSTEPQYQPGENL

Cc1ccc2nc(Nc3c(C#N)cnc4cc(OCCCN5CCN(C)CC5)c(C)cc34)sc2c1
IC50 [1]: 12.7 µM

Cc1cc2c(Nc3nc4ccccc4s3)c(C#N)cnc2cc1OCCCN1CCOCC1
IC50 [1]: 139 µM

Cc1cc2c(Nc3nc4ccccc4s3)c(C#N)cnc2cc1OCCCN1CCCCC1
IC50 [1]: 412 µM

COc1cc2c(Nc3nc4ccc(OC(F)(F)F)cc4s3)c(C#N)cnc2cc1OCCCN1CCN(C)CC1
IC50 [1]: 65.6 µM

COc1cc2c(Nc3nc4ccccc4s3)c(C#N)cnc2cc1OCCN1CCOCC1
IC50 [2]: > 1 µM | IC50 [1]: 26.7 µM

COc1cc2c(Nc3nc4ccccc4s3)c(C#N)cnc2cc1OCCCN1CCN(C)CC1
IC50 [1]: 98 µM

COc1cc2c(Nc3nc4ccccc4s3)c(C#N)cnc2cc1OCCN1CCN(C)CC1
IC50 [1]: 2.18 µM

COc1cc2c(Nc3nc4ccccc4s3)c(C#N)cnc2cc1OCCN1CCCCC1
IC50 [1]: 44.8 µM

Cc1cc2c(Nc3nc4ccc(OC(F)(F)F)cc4s3)c(C#N)cnc2cc1OCCCN1CCN(C)CC1
IC50 [1]: 16.3 µM

Cc1cc2c(Nc3ccccn3)c(C#N)cnc2cc1OCCCN1CCN(C)CC1
IC50 [1]: 18.6 µM

Cc1cc2c(Nc3nc4ccccc4[nH]3)c(C#N)cnc2cc1OCCCN1CCN(C)CC1
IC50 [1]: 15.5 µM | IC50 [3]: > 1 µM

COc1cc2c(Nc3nc4ccccc4[nH]3)c(C#N)cnc2cc1OCCCN1CCN(C)CC1
IC50 [1]: 18.1 µM

Cc1ccc2nc(Nc3c(C#N)cnc4cc(OCCCN5CCCCC5)c(C)cc34)sc2c1
GI50 [4]: 4.85 µM | IC50 [4]: 7.61 µM | TGI [4]: 9.25 µM | CC50 [4]: > 10 µM | IC50 [1]: 313 µM | GI50 [5]: 5.59 µM | IC50 [5]: 6.58 µM | TGI [5]: > 10 µM | CC50 [5]: > 10 µM

Nc1nccs1 [AMINOTHIAZOLE]
IC50 [1]: 18 µM

COc1cc(Nc2c(C#N)cnc3cc(OCCCN4CCN(C)CC4)c(OC)cc23)c(Cl)cc1Cl [BOSUTINIB]
GI50 [4]: 1.15 µM | IC50 [4]: 3.91 µM | TGI [4]: 7.66 µM | CC50 [4]: > 10 µM | GI50 [5]: 1.17 µM | IC50 [5]: 3.87 µM | TGI [5]: 6.5 µM | CC50 [5]: > 10 µM

N=C(N)NOCC[C@H](N)C(=O)O [CANAVANINE]
IC50 [1]: 60 µM
